Results taken from PMC2900318 (Bioorganic & medicinal chemistry letters, 2009).
Converted amounts (≈) assume the structure as drawn. One block for each molecule: values may come before it.

Legend:
[1] = In vitro stability with human liver S9 incubation with or without NADPH; format: in vitro ADME; settings: for Parent compound remaining after the reaction / Level of the corresponding acid metabolite: human hepatic S9, 60 min; for Parent compound remaining after the reaction: with or without NADPH; for Level of the corresponding acid metabolite: metabolites 15 and 27, respectively
[2] = target: T1, human sEH (Homo sapiens, UniProt P34913); assay: Inhibition of human sEH, kinetic fluorescent assay; format: biochemical; settings: for Fold better inhibitory activity against sEH: salicylic acids vs benzoic acids 14 and 15, respectively
T1 sequence (P34913 1-555): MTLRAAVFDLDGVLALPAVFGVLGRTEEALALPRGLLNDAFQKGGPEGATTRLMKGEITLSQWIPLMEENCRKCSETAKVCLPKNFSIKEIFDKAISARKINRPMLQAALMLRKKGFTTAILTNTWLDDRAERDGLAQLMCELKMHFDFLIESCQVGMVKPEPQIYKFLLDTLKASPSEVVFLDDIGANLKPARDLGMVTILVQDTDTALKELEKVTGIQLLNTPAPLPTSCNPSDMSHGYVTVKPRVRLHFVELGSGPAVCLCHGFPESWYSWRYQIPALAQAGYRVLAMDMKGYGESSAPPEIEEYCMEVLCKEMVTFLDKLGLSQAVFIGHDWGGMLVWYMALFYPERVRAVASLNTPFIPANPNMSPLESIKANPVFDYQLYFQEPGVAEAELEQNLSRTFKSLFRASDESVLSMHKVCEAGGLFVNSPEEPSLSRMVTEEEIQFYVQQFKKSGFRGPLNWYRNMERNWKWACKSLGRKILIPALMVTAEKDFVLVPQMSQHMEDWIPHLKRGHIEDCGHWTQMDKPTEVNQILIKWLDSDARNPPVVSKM

[3] = Solubility in water; format: physicochemical
[4] = Blood levels after oral administration to dog; format: in vivo; settings: oral gavage 0.3 mg/kg in tri-olein rich oil
Procedure, shortened: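 Dogs received the test compound as a single oral gavage dose of 0.3 mg/kg in tri-olein rich oil. Blood concentrations were followed over time to give concentration–time profiles.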

[5] = Octanol/buffer partition, experimental logP; format: physicochemical; settings: for Concentration in buffer: 0.1 M sodium phosphate buffer (pH 7.4) vs buffer saturated 1-octanol; for Concentration in octanol: buffer saturated 1-octanol vs 0.1 M sodium phosphate buffer (pH 7.4)
[6] = Chemical stability; format: physicochemical; settings: 40 mM NaOH; 22 °C
Procedure, shortened: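 The test compound was incubated in alkaline solution (40 mM NaOH) at 22 °C. Hydrolysis was followed over time as conversion to the corresponding phenol.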

[7] = target: T1, human sEH; settings: statement in words; cited from earlier work
[8] = target: T2, COX-2 (Homo sapiens, UniProt P35354); assay: COX-2 fluorescent inhibitor screening assay kit; format: biochemical; settings: at 10 μM
T2 sequence (P35354 18-604): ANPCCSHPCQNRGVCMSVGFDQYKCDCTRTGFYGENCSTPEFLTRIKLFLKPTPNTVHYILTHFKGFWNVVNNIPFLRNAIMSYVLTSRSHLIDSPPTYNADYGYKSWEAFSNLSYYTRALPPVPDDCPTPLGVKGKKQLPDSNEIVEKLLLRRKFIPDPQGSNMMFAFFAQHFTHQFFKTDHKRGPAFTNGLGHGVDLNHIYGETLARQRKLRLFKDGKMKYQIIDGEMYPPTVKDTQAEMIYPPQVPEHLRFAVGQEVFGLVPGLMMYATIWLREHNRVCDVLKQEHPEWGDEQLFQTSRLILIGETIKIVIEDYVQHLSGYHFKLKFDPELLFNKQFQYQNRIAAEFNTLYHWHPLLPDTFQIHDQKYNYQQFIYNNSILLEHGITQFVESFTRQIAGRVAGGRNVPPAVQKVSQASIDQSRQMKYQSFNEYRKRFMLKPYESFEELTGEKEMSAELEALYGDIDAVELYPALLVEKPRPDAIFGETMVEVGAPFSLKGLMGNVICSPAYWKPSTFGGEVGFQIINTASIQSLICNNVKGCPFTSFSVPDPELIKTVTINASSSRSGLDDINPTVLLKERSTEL

[9] = target: T3, COX-1 (Ovis aries, UniProt P05979); assay: COX-1 fluorescent inhibitor screening assay kit; format: biochemical; settings: at 10 μM
T3 sequence (P05979 25-600): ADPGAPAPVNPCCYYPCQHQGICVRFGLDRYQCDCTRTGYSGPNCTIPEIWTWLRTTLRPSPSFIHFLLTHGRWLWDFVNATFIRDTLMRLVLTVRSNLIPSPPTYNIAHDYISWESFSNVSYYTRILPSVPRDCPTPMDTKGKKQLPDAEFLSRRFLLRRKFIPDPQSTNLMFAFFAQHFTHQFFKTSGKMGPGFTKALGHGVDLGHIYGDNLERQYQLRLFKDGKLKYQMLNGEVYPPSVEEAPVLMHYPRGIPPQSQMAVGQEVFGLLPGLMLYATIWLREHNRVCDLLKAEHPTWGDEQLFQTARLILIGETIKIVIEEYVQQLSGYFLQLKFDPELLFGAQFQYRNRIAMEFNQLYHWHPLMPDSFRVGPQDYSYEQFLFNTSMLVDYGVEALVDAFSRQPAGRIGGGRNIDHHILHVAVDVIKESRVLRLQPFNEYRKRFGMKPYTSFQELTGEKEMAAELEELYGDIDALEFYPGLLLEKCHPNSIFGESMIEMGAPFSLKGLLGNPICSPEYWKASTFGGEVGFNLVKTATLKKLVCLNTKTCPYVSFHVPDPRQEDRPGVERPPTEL

- Fold increase in metabolic stability ([1]; human liver S9, compared to 12): 10 fold
Compound: COC(=O)c1cc(NC(=O)NC23CC4CC(CC(C4)C2)C3)ccc1O [Compound 26]

- Fold better inhibitory activity against sEH [2]: 20 fold
- Fold more soluble in water ([3]; compared to 17 (so in the source)): 20 fold
- Blood concentration [4]: no 27 was detected
- Concentration in buffer [5]: 39 µM
- Concentration in octanol [5]: 1641 µM
Compound: O=C(Nc1ccc(C(=O)O)c(O)c1)NC12CC3CC(CC(C3)C1)C2 [Compound 27]

- Fold better inhibitory activity against sEH [2]: 3 fold
Compound: O=C(Nc1ccc(O)c(C(=O)O)c1)NC12CC3CC(CC(C3)C1)C2 [Compound 25]

- Inhibition of COX-2 [8]: not able to show any inhibition
- IC50 [2]: ~3 nM
- Parent compound remaining after the reaction [1]: ≥ 90%
- Level of the corresponding acid metabolite [1]: below the limit of detection
- Concentration in buffer [5]: <0.3 µM
- Concentration in octanol [5]: 3886 µM
- Inhibition of COX-1 [9]: not able to show any inhibition
Compound: COC(=O)c1ccc(NC(=O)NC23CC4CC(CC(C4)C2)C3)cc1O [Compound 28]
- Blood concentration [4]: higher than that of the classical sEH inhibitor AUDA

More lines, now with the values behind:

Compound: CC(=O)Oc1ccc(NC(=O)NC23CC4CC(CC(C4)C2)C3)cc1 [Compound 10]
- Hydrolysis to the corresponding phenol 4 ([1]; human hepatic S9, in an hour): hydrolyzed completely
- Time to complete conversion to the corresponding phenol 4 [6]: less than 15 min

Compound: O=C(NC12CC3CC(CC(C3)C1)C2)NC12CC3CC(CC(C3)C1)C2 [N,N′-bisadamantyl urea]
- Inhibition towards sEH [7]: strong inhibition

Compound: COC(=O)c1ccc(NC(=O)NC23CC4CC(CC(C4)C2)C3)cc1 [Compound 13]
- Parent compound remaining after the reaction [1]: ≥ 90%
- Level of the corresponding acid metabolite [1]: below the limit of detection
- Concentration in buffer [5]: <0.3 µM
- Concentration in octanol [5]: 2445 µM

Compound: O=C(Nc1ccccc1O)NC12CC3CC(CC(C3)C1)C2 [Compound 2]
- Fold reduction of inhibitory potency against human sEH ([2]; ortho hydroxy vs non-functionalized compound 1 / meta, para isomers): roughly 10 fold

Compound: O=C(Nc1ccc(C(=O)O)cc1)NC12CC3CC(CC(C3)C1)C2 [Compound 15]
- Fold less active towards sEH ([2]; vs un-substituted phenyl 1 or the corresponding ester 13): 83 fold

Compound: O=C(Nc1cccc(C(=O)N2CCC(N3CCOCC3)CC2)c1)NC12CC3CC(CC(C3)C1)C2 [Compound 17]
- solubility ([3]; sodium phosphate buffer, pH 7.4): 10000 µg/mL (≈ 21.4 mM)
- Concentration in octanol [5]: 2720 µM

Compound: O=C(Nc1ccc(OC(=O)c2ccccc2)cc1)NC12CC3CC(CC(C3)C1)C2 [Compound 11]
- Parent compound remaining after the reaction [1]: 30%
- Time to complete conversion to the corresponding phenol 4 [6]: less than 15 min
